From ChEMBL document CHEMBL3124843, “Synthesis, cytostatic, antimicrobial, and anti-HCV activity of 6-substituted 7-(het)aryl-7-deazapurine ribonucleosides” (J Med Chem, 2014)
Activity calls are given as the source filed them. No rule for the calls is given here.

How the values were obtained:
Hepatitis C virus [1] = assay: Antiviral activity against Hepatitis C virus subtype 2a infected in human HuH7 cells; format: functional, organism-based, Hepacivirus hominis; conditions: genotype 2a, Huh-7
K562 [2] = assay: Cytostatic activity against paclitaxel-resistant human K562 cells after 72 hrs by MTT assay; format: functional, cell-based; conditions: K562, 72 h
Procedure, shortened: (§1)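 IC50 is the concentration that cuts cell growth by 50%, read by quantitative metabolic MTT staining after a 3-day treatment. The resistant sublines were made by raising the concentration of the cytotoxic drug step by step. CEM-DNR-bulk (daunorubicin-selected) stably overexpresses mrp-1. K562-TAX (paclitaxel-selected) expresses only mdr-1. HCT116p53−/− carries null p53 alleles. BJ and MRC-5 are nonmalignant fibroblasts.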

Enterococcus faecalis = assay: Antibacterial activity against Enterococcus faecalis CCM 4224 after 24 hrs; format: functional, organism-based
HCT-116 [3] = assay: Cytostatic activity against human HCT116 cells after 72 hrs by MTT assay; format: functional, cell-based; conditions: HCT-116, 72 h; procedure, shortened: as §1
HCT-116 [4] = assay: Cytostatic activity against p53-deficient human HCT116 cells after 72 hrs by MTT assay; format: functional, cell-based; conditions: HCT-116, 72 h; procedure, shortened: as §1
HepG2 = assay: Antiproliferative activity against human HepG2 cells after 72 hrs by XTT assay; format: functional, cell-based; conditions: HepG2, 72 h
[5] = Cytotoxicity against human HuH7 cells infected with Hepatitis C virus subtype 1b; format: cell-based, Huh-7
MRC5 = assay: Cytostatic activity against human MRC5 cells after 72 hrs by MTT assay; format: ADME, cell-based; conditions: MRC5, 72 h; procedure, shortened: as §1
[6] = test system: Staphylococcus haemolyticus; assay: Antibacterial activity against methicillin-resistant Staphylococcus haemolyticus A/16568 after 24 hrs; format: functional, organism-based
Hepatitis C virus [7] = assay: Antiviral activity against Hepatitis C virus subtype 1b infected in human HuH7 cells; format: functional, organism-based, Hepacivirus hominis; conditions: genotype 1b, Huh-7
Pseudomonas aeruginosa [8] = assay: Antibacterial activity against multi-resistant Pseudomonas aeruginosa A/16575 after 24 hrs; format: functional, organism-based
Staphylococcus aureus [9] = assay: Antibacterial activity against methicillin-resistant Staphylococcus aureus MRSA 4591 after 24 hrs; format: functional, organism-based
A549 = assay: Cytostatic activity against human A549 cells after 72 hrs by MTT assay; format: functional, cell-based; conditions: A549, 72 h; procedure, shortened: as §1
Escherichia coli [10] = assay: Antibacterial activity against multi-resistant Escherichia coli C/16702 after 24 hrs; format: functional, organism-based
Staphylococcus aureus [11] = assay: Antibacterial activity against Staphylococcus aureus CCM 3953 after 24 hrs; format: functional, organism-based
Candida albicans = assay: Antifungal activity against Candida albicans after 48 hrs; format: functional, organism-based
CCRF-CEM = assay: Cytostatic activity against human CCRF-CEM cells after 72 hrs by MTT assay; format: functional, cell-based; procedure, shortened: as §1
Candida tropicalis = assay: Antifungal activity against Candida tropicalis after 48 hrs; format: functional, organism-based
Pichia kudriavzevii = assay: Antifungal activity against Candida crusei after 48 hrs; format: functional, organism-based
HL-60 = assay: Antiproliferative activity against human HL60 cells after 72 hrs by XTT assay; format: functional, cell-based; conditions: HL-60, 72 h
Procedure, shortened: (§2)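 Antiproliferative test on HL-60 promyelocytic leukemia and HeLa S3 cervical carcinoma cells growing in liquid suspension.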

BJ = assay: Cytostatic activity against human BJ cells after 72 hrs by MTT assay; format: ADME, cell-based; procedure, shortened: as §1
Candida parapsilosis = assay: Antifungal activity against Candida parapsilosis after 48 hrs; format: functional, organism-based
[12] = Antiproliferative activity against human HeLaS3 cells after 72 hrs by XTT assay; format: functional, cell-based; conditions: HeLa S3, 72 h; procedure, shortened: as §2
[13] = Cytotoxicity against human HuH7 cells infected with Hepatitis C virus subtype 2a; format: cell-based, Huh-7
[14] = Cytostatic activity against human CEM-DNR-bulk cells after 72 hrs by MTT assay; format: functional, cell-based; procedure, shortened: as §1
K562 [15] = assay: Cytostatic activity against human K562 cells after 72 hrs by MTT assay; format: functional, cell-based; conditions: K562, 72 h; procedure, shortened: as §1
Pseudomonas aeruginosa [16] = assay: Antibacterial activity against Pseudomonas aeruginosa CCM 3955 after 24 hrs; format: functional, organism-based
Escherichia coli [17] = assay: Antibacterial activity against Escherichia coli CCM 3954 after 24 hrs; format: functional, organism-based

Structure (SMILES) | EC50 (Hepatitis C virus [1]) | IC50 (K562 [2]) | Activity (Enterococcus faecalis) | IC50 (HCT-116 [3]) | IC50 (HCT-116 [4]) | IC50 (HepG2) | CC50 [5] | IC50 (MRC5) | Activity [6] | EC50 (Hepatitis C virus [7]) | Activity (Pseudomonas aeruginosa [8]) | Activity (Staphylococcus aureus [9]) | IC50 (A549) | Activity (Escherichia coli [10]) | Activity (Staphylococcus aureus [11]) | Activity (Candida albicans) | IC50 (CCRF-CEM) | Activity (Candida tropicalis) | Activity (Pichia kudriavzevii) | IC50 (HL-60) | further results
CN(C)c1ncnc2c1c(-c1cc3ccccc3o1)cn2[C@@H]1O[C@H](CO)[C@@H](O)[C@H]1O | > 44 µM | > 20 µM | inactive | > 20 µM | > 20 µM | > 20 µM | > 44 µM | > 100 µM | inactive | 19.2 µM | inactive | inactive | > 20 µM | inactive | inactive | inactive | > 20 µM | inactive | inactive | > 20 µM | IC50 (BJ): > 100 µM; Activity (Candida parapsilosis): inactive; IC50 [12]: > 20 µM; CC50 [13]: > 44 µM; IC50 [14]: > 20 µM; IC50 (K562 [15]): > 20 µM; Activity (Pseudomonas aeruginosa [16]): inactive; Activity (Escherichia coli [17]): inactive
O=c1[nH]cnc2c1c(-c1ccco1)cn2[C@@H]1O[C@H](CO)[C@@H](O)[C@H]1O | > 44 µM | 17.8 µM | inactive | 18.3 µM | > 20 µM | > 15 µM | > 44 µM | > 100 µM | inactive | > 44 µM | inactive | inactive | > 20 µM | inactive | inactive | inactive | > 20 µM | inactive | inactive | 2.2 µM | IC50 (BJ): > 100 µM; Activity (Candida parapsilosis): inactive; IC50 [12]: 5.78 µM; CC50 [13]: > 44 µM; IC50 [14]: > 20 µM; IC50 (K562 [15]): 15.5 µM; Activity (Pseudomonas aeruginosa [16]): inactive; Activity (Escherichia coli [17]): inactive
Cc1ncnc2c1c(-c1ccsc1)cn2[C@@H]1O[C@H](CO)[C@@H](O)[C@H]1O | > 44 µM | 5.55 µM | inactive | 0.46 µM | 1.43 µM | 4.72 µM | > 44 µM | > 100 µM | inactive | 4.47 µM | inactive | inactive | > 20 µM | inactive | inactive | inactive | 11.2 µM | inactive | inactive | 0.35 µM | IC50 (BJ): 96.9 µM; Activity (Candida parapsilosis): inactive; IC50 [12]: 14.3 µM; CC50 [13]: > 44 µM; IC50 [14]: 8.56 µM; IC50 (K562 [15]): 0.32 µM; Activity (Pseudomonas aeruginosa [16]): inactive; Activity (Escherichia coli [17]): inactive
Nc1nc2c(c(-c3ccsc3)cn2[C@@H]2O[C@H](CO)[C@@H](O)[C@H]2O)c(=O)[nH]1 | > 44 µM | 18.3 µM | inactive | > 20 µM | > 20 µM | > 20 µM | > 44 µM | > 100 µM | inactive | > 44 µM | inactive | inactive | > 20 µM | inactive | inactive | inactive | > 20 µM | inactive | inactive | > 20 µM | IC50 (BJ): > 100 µM; Activity (Candida parapsilosis): inactive; IC50 [12]: > 20 µM; CC50 [13]: > 44 µM; IC50 [14]: > 20 µM; IC50 (K562 [15]): > 20 µM; Activity (Pseudomonas aeruginosa [16]): inactive; Activity (Escherichia coli [17]): inactive
O=c1[nH]cnc2c1c(-c1ccsc1)cn2[C@@H]1O[C@H](CO)[C@@H](O)[C@H]1O | > 44 µM | > 20 µM | inactive | > 20 µM | > 20 µM | > 15 µM | > 44 µM | > 100 µM | inactive | 14.3 µM | inactive | inactive | > 20 µM | inactive | inactive | inactive | 14.5 µM | inactive | inactive | 12 µM | IC50 (BJ): > 100 µM; Activity (Candida parapsilosis): inactive; IC50 [12]: > 20 µM; CC50 [13]: > 44 µM; IC50 [14]: > 20 µM; IC50 (K562 [15]): > 20 µM; Activity (Pseudomonas aeruginosa [16]): inactive; Activity (Escherichia coli [17]): inactive
